Converted amounts (≈) assume the structure as drawn.

For data set [1], the system named is Candida albicans. Description: Antifungal activity against Candida albicans CPCC 400523 by broth microdilution method. The format is functional. Put shortly: (§1)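 Serial twofold-style dilution in growth medium per NCCLS broth microdilution guidelines. Compounds dissolved in DMSO before dilution. Fluconazole and itraconazole served as positive controls. MIC was read as the lowest concentration that prevents visible fungal growth.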

The subject of data set [2] is Candida albicans. Description: Antifungal activity against Candida albicans ATCC SC5314 by broth microdilution method. The class given is functional. Put shortly:
as §1

Data set [3] concerns Cryptococcus neoformans. As to the kind of experiment: Antifungal activity against Cryptococcus neoformans cgmcc 2.3161 by broth microdilution method. The format is functional. An outline of the steps:
as §1

The subject of data set [4] is Candida tropicalis. Description: Antifungal activity against Candida tropicalis cgmcc 2.3739 by broth microdilution method. The class given is functional. Put shortly: as §1
The test system of data set [5] is Aspergillus fumigatus. As to the kind of experiment: Antifungal activity against Aspergillus fumigatus GIM 3.524 by broth microdilution method. The format is functional. An outline of the steps: as §1
For data set [6], the system named is Candida albicans. As to the kind of experiment: Antifungal activity against fluconazole-resistant Candida albicans strain 100 by broth microdilution method. The format is functional. Put shortly: (§2)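 Broth serial dilution in 96-well plates per NCCLS guidelines; compounds dissolved in DMSO and serially diluted into growth medium; MIC taken as lowest concentration inhibiting visible fungal growth. Fluconazole-resistant clinical C. albicans isolates 100 and 103; fluconazole and itraconazole as positive controls.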

In data set [7] the test system is Candida albicans. As to the kind of experiment: Antifungal activity against fluconazole-resistant Candida albicans strain 103 by broth microdilution method. The format is functional. Put shortly: as §2
The nature of data set [8]: Metabolic stability in human plasma assessed as parent compound remaining at 60 mins. The class given is ADME, cell-free. Conditions: read-out: Stability.
Data set [9] in a line: Metabolic stability in human plasma assessed as parent compound remaining at 120 mins. Particulars: read-out: Stability. The class given is ADME, cell-free.

Turning to `CC(C)COC(=O)[C@H](Cn1ccnc1)NC(=O)c1ccc(-c2ccccc2)s1`, the minimum inhibitory concentration (MIC) was 4 µg/mL (≈ 10.1 µM) in data set [1]; 2 µg/mL (≈ 5.03 µM) in [2]; > 16 µg/mL in data set [3]; 0.125 µg/mL (≈ 0.314 µM) in data set [4]; > 16 µg/mL in data set [5].

`CC(C)COC(=O)[C@H](Cn1ccnc1)NC(=O)c1ccc(-c2ccccc2)o1`: the MIC in data set [1] is > 16 µg/mL; in [2] it was > 16 µg/mL; in [3] it was > 16 µg/mL; in data set [4], 4 µg/mL (≈ 10.5 µM); in data set [5], > 16 µg/mL.

With `Cc1nc(-c2ccccc2)sc1C(=O)N[C@@H](Cn1ccnc1)C(=O)OC(C)C`, the MIC in [1] is 2 µg/mL (≈ 5.02 µM); in data set [2], 2 µg/mL (≈ 5.02 µM); in data set [3], 16 µg/mL (≈ 40.2 µM); in [4] it was 0.25 µg/mL (≈ 0.627 µM); in data set [5], > 16 µg/mL.

Consider `Cc1nc(-c2ccccc2)sc1C(=O)N[C@@H](Cn1ccnc1)C(=O)OCC(C)C`, for which the minimum inhibitory concentration (MIC) in [1] is 1 µg/mL (≈ 2.42 µM); in data set [2], 0.25 µg/mL (≈ 0.606 µM); in data set [3], 8 µg/mL (≈ 19.4 µM); in data set [4] it was 0.125 µg/mL (≈ 0.303 µM); in data set [5], > 16 µg/mL.

Take `CC(C)OC(=O)[C@H](Cn1ccnc1)NC(=O)c1ccc(-c2ccccc2F)cc1`: the MIC was 0.25 µg/mL (≈ 0.632 µM) in data set [1]; 0.0625 µg/mL (≈ 0.158 µM) in [2]; 1 µg/mL (≈ 2.53 µM) in data set [3]; 0.0625 µg/mL (≈ 0.158 µM) in data set [4]; > 16 µg/mL in data set [5].

`CC(C)OC(=O)[C@H](Cn1ccnc1)NC(=O)c1cc(-c2ccc(Br)cc2)on1`: the MIC in data set [1] was 0.25 µg/mL (≈ 0.559 µM); in data set [2], 0.0625 µg/mL (≈ 0.14 µM); in data set [3], 2 µg/mL (≈ 4.47 µM); in data set [4], 0.0312 µg/mL (≈ 0.0699 µM); in data set [5], > 16 µg/mL.

Regarding `CCC(C)n1ncn(-c2ccc(N3CCN(c4ccc(OCC5COC(Cn6cncn6)(c6ccc(Cl)cc6Cl)O5)cc4)CC3)cc2)c1=O` (centres undefined) [ITRACONAZOLE], the MIC is 0.125 µg/mL (≈ 0.177 µM) in data set [1]; 0.0312 µg/mL (≈ 0.0443 µM) in [2]; 1 µg/mL (≈ 1.42 µM) in data set [3]; 0.0312 µg/mL (≈ 0.0443 µM) in [4]; 1 µg/mL (≈ 1.42 µM) in [5].

Take `CC(C)OC(=O)[C@H](Cn1ccnc1)NC(=O)c1cc(-c2ccc(F)cc2)on1`: the MIC in data set [1] was determined as 2 µg/mL (≈ 5.18 µM); in data set [2], 1 µg/mL (≈ 2.59 µM); in data set [3] it was 2 µg/mL (≈ 5.18 µM); in data set [4], 0.0312 µg/mL (≈ 0.0809 µM); in [5], 8 µg/mL (≈ 20.7 µM).

Consider `CC(C)OC(=O)[C@H](Cn1ccnc1)NC(=O)c1coc(-c2ccccc2)n1`, for which the MIC is > 16 µg/mL in data set [1]; > 16 µg/mL in data set [2]; > 16 µg/mL in [3]; 8 µg/mL (≈ 21.7 µM) in data set [4]; > 16 µg/mL in [5].

Consider `CC(C)COC(=O)[C@H](Cn1ccnc1)NC(=O)c1cc(-c2ccc(F)cc2)on1`, for which the MIC in data set [1] was determined as 2 µg/mL (≈ 4.99 µM); in [2], 0.5 µg/mL (≈ 1.25 µM); in data set [3], 0.5 µg/mL (≈ 1.25 µM); in data set [4] it was 0.0312 µg/mL (≈ 0.078 µM); in [5] it was 8 µg/mL (≈ 20 µM).

Regarding `CC(C)COC(=O)[C@H](Cn1ccnc1)NC(=O)c1coc(-c2ccccc2)n1`, the MIC in data set [1] was > 16 µg/mL; in data set [2], > 16 µg/mL; in [3], > 16 µg/mL; in data set [4], 4 µg/mL (≈ 10.5 µM); in data set [5] it was > 16 µg/mL.

`CC(C)COC(=O)[C@H](Cn1ccnc1)NC(=O)c1csc(-c2ccccc2)n1`: the minimal inhibitory concentration (MIC) in [1], in data set [2], in data set [3], in data set [4] and in data set [5] was > 16 µg/mL each time.

For `CC(C)OC(=O)[C@H](Cn1ccnc1)NC(=O)c1nc(-c2ccccc2)cs1`, the MIC is > 16 µg/mL in [1]; > 16 µg/mL in data set [2]; 2 µg/mL (≈ 5.2 µM) in data set [3]; 0.0625 µg/mL (≈ 0.163 µM) in data set [4]; > 16 µg/mL in data set [5].

As to `CC(C)OC(=O)[C@H](Cn1ccnc1)NC(=O)c1cc(-c2ccccc2)on1`, the minimum inhibitory concentration (MIC) in [1] was 0.5 µg/mL (≈ 1.36 µM); in data set [2], 0.25 µg/mL (≈ 0.679 µM); in data set [3], 0.5 µg/mL (≈ 1.36 µM); in data set [4], 0.0625 µg/mL (≈ 0.17 µM); in [5] it was 4 µg/mL (≈ 10.9 µM).

As to `CC(C)COC(=O)[C@H](Cn1ccnc1)NC(=O)c1cc(-c2ccc(Br)cc2)on1`, the minimal inhibitory concentration (MIC) is 0.125 µg/mL (≈ 0.271 µM) in [1]; 0.0312 µg/mL (≈ 0.0677 µM) in data set [2]; 2 µg/mL (≈ 4.34 µM) in data set [3]; 0.0312 µg/mL (≈ 0.0677 µM) in [4]; > 16 µg/mL in data set [5].

With `CC(C)COC(=O)[C@H](Cn1ccnc1)NC(=O)c1nc(-c2ccccc2)cs1`, the MIC in [1] was > 16 µg/mL; in [2] it was > 16 µg/mL; in data set [3], 2 µg/mL (≈ 5.02 µM); in data set [4] it was 0.125 µg/mL (≈ 0.314 µM); in data set [5], > 16 µg/mL.

Consider `CC(C)COC(=O)[C@H](Cn1ccnc1)NC(=O)c1cc(-c2ccccc2)on1`, for which the MIC in data set [1] was 1 µg/mL (≈ 2.61 µM); in data set [2], 0.0625 µg/mL (≈ 0.163 µM); in [3], 0.25 µg/mL (≈ 0.654 µM); in [4], 0.0312 µg/mL (≈ 0.0817 µM); in [5] it was 4 µg/mL (≈ 10.5 µM).

On to `CC(C)OC(=O)[C@H](Cn1ccnc1)NC(=O)c1ccc(-c2ccccc2)o1`, for which the MIC was > 16 µg/mL in [1]; > 16 µg/mL in [2]; > 16 µg/mL in [3]; 8 µg/mL (≈ 21.8 µM) in [4]; > 16 µg/mL in [5].

On to `Cc1cc(C(=O)N[C@@H](Cn2ccnc2)C(=O)OC(C)C)nn1-c1ccccc1`, for which the minimal inhibitory concentration (MIC) in [1] is > 16 µg/mL; in data set [2], > 16 µg/mL; in data set [3] it was > 16 µg/mL; in data set [4], 4 µg/mL (≈ 10.5 µM); in data set [5], > 16 µg/mL.

For the compound `CC(C)OC(=O)[C@H](Cn1ccnc1)NC(=O)c1cnc(-c2ccccc2)nc1`, the minimal inhibitory concentration (MIC) in [1] was 1 µg/mL (≈ 2.64 µM); in data set [2], 0.25 µg/mL (≈ 0.659 µM); in [3], 8 µg/mL (≈ 21.1 µM); in [4] it was 0.0625 µg/mL (≈ 0.165 µM); in data set [5], > 16 µg/mL.

On to `CC(C)COC(=O)[C@H](Cn1ccnc1)NC(=O)c1cc(-c2ccccc2F)on1`, for which the MIC amounted to 0.125 µg/mL (≈ 0.312 µM) in data set [1]; 0.0312 µg/mL (≈ 0.078 µM) in data set [2]; 0.25 µg/mL (≈ 0.624 µM) in data set [3]; 0.0312 µg/mL (≈ 0.078 µM) in data set [4]; 4 µg/mL (≈ 9.99 µM) in data set [5]; 0.125 µg/mL (≈ 0.312 µM) in data set [6]. In addition, in [7], the MIC came to 0.5 µg/mL (≈ 1.25 µM). For the same compound, the remaining at 1 h in data set [8] was 74.6%. Moreover, the remaining at 2 h in data set [9] stood at 61.4%.

Take `CC(C)COC(=O)[C@H](Cn1ccnc1)NC(=O)c1cnc(-c2ccccc2)nc1`: the MIC in data set [1] is 0.5 µg/mL (≈ 1.27 µM); in data set [2], 0.25 µg/mL (≈ 0.635 µM); in [3], 2 µg/mL (≈ 5.08 µM); in data set [4], 0.125 µg/mL (≈ 0.318 µM); in data set [5] it was > 16 µg/mL.

Take `Cc1ccc(-c2cc(C(=O)N[C@@H](Cn3ccnc3)C(=O)OCC(C)C)no2)cc1`: the MIC in [1] came out at 0.5 µg/mL (≈ 1.26 µM); in [2], 0.125 µg/mL (≈ 0.315 µM); in [3] it was 0.5 µg/mL (≈ 1.26 µM); in data set [4] it was 0.0312 µg/mL (≈ 0.0788 µM); in data set [5] it was 8 µg/mL (≈ 20.2 µM).

`CC(C)OC(=O)[C@H](Cn1ccnc1)NC(=O)c1ccc(-c2ccccc2)nc1`: the MIC in [1] is 4 µg/mL (≈ 10.6 µM); in data set [2], 2 µg/mL (≈ 5.28 µM); in [3], 16 µg/mL (≈ 42.3 µM); in data set [4], 1 µg/mL (≈ 2.64 µM); in data set [5] it was > 16 µg/mL.

Regarding `Cc1ccc(-c2cc(C(=O)N[C@@H](Cn3ccnc3)C(=O)OC(C)C)no2)cc1`, the MIC in data set [1] turned out to be 0.5 µg/mL (≈ 1.31 µM); in data set [2] it was 0.25 µg/mL (≈ 0.654 µM); in data set [3], 2 µg/mL (≈ 5.23 µM); in [4] it was 0.0312 µg/mL (≈ 0.0817 µM); in data set [5], 8 µg/mL (≈ 20.9 µM).

On to `Cc1cc(C(=O)N[C@@H](Cn2ccnc2)C(=O)OCC(C)C)nn1-c1ccccc1`, for which the MIC in data set [1] was > 16 µg/mL; in [2] it was > 16 µg/mL; in data set [3], > 16 µg/mL; in data set [4], 4 µg/mL (≈ 10.1 µM); in data set [5], > 16 µg/mL.

As to `CC(C)OC(=O)[C@H](Cn1ccnc1)NC(=O)c1csc(-c2ccccc2)n1`, the MIC in data set [1], in data set [2], in data set [3], in [4] and in data set [5] was > 16 µg/mL throughout.

Take `CC(C)OC(=O)[C@H](Cn1ccnc1)NC(=O)c1ccc(-c2ccccc2)s1`: the MIC is 8 µg/mL (≈ 20.9 µM) in [1]; 8 µg/mL (≈ 20.9 µM) in data set [2]; 16 µg/mL (≈ 41.7 µM) in data set [3]; 1 µg/mL (≈ 2.61 µM) in data set [4]; > 16 µg/mL in data set [5].

The values are drawn from ChEMBL document CHEMBL4118063, “Design, synthesis and evaluation of aromatic heterocyclic derivatives as potent antifungal agents” (Eur J Med Chem, 2017).
